Experimental data reported in ChEMBL document CHEMBL4428053, “Application of a Parallel Synthetic Strategy in the Discovery of Biaryl Acyl Sulfonamides as Efficient and Selective NaV1.7 Inhibitors” (J Med Chem, 2016).
In brackets after ≈: the same amount, converted by molar mass. Activity calls are given as the source filed them. The rule behind the calls is not given here.

Legend:
[1] = biological target: Sodium channel protein type 9 subunit alpha (Mus musculus, UniProt Q62205); test: Inhibition of mouse Nav1.7 expressed in HEK293 cells incubated for 3 to 5 mins at -125 mV holding potential by electrophysiology assay; type: cell-based
[2] = AUC (infinity) in Harlan rat at 1 mg/kg, iv by LC-MS/MS analysis; type: ADME, organism-based; parameters: dose 1 mg/kg, route intravenous, time infinity; details: in vivo
Outline: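 Male fed rats. The IV dose was given in 100% DMSO. The oral dose was given in 1% Tween 80, 2% HPMC, 97% water/NaOH (pH 8.5).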

Mus musculus [3] = test: In vivo inhibition of Nav1.7 in C57BL/6 mouse assessed as reduction in histamine-induced scratching bouts at 300 mg/kg, po administered 4 hrs prior to histamine challenge measured for 15 mins; type: functional; details: C57BL/6, po
Outline: (§1)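 Mice were dosed orally with vehicle, diphenhydramine (30 mg/kg, n = 8) or test article at 30 (n = 9), 100 (n = 10) or 300 (n = 10) mg/kg; vehicle n = 12. All groups received histamine intradermally. Total scratch bouts were counted, with unbound plasma concentration reported per dose. Statistics: one-way ANOVA with Dunnett's test versus vehicle.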

[4] = biological target: Sodium channel protein type 3 subunit alpha (Homo sapiens, UniProt Q9NY46); test: Inhibition of human Nav1.3 expressed in CHO cells assessed as reduction in peak inward current by manual whole cell patch clamp electrophysiology assay; type: cell-based
Chain of Sodium channel protein type 3 subunit alpha (Q9NY46 whole entry): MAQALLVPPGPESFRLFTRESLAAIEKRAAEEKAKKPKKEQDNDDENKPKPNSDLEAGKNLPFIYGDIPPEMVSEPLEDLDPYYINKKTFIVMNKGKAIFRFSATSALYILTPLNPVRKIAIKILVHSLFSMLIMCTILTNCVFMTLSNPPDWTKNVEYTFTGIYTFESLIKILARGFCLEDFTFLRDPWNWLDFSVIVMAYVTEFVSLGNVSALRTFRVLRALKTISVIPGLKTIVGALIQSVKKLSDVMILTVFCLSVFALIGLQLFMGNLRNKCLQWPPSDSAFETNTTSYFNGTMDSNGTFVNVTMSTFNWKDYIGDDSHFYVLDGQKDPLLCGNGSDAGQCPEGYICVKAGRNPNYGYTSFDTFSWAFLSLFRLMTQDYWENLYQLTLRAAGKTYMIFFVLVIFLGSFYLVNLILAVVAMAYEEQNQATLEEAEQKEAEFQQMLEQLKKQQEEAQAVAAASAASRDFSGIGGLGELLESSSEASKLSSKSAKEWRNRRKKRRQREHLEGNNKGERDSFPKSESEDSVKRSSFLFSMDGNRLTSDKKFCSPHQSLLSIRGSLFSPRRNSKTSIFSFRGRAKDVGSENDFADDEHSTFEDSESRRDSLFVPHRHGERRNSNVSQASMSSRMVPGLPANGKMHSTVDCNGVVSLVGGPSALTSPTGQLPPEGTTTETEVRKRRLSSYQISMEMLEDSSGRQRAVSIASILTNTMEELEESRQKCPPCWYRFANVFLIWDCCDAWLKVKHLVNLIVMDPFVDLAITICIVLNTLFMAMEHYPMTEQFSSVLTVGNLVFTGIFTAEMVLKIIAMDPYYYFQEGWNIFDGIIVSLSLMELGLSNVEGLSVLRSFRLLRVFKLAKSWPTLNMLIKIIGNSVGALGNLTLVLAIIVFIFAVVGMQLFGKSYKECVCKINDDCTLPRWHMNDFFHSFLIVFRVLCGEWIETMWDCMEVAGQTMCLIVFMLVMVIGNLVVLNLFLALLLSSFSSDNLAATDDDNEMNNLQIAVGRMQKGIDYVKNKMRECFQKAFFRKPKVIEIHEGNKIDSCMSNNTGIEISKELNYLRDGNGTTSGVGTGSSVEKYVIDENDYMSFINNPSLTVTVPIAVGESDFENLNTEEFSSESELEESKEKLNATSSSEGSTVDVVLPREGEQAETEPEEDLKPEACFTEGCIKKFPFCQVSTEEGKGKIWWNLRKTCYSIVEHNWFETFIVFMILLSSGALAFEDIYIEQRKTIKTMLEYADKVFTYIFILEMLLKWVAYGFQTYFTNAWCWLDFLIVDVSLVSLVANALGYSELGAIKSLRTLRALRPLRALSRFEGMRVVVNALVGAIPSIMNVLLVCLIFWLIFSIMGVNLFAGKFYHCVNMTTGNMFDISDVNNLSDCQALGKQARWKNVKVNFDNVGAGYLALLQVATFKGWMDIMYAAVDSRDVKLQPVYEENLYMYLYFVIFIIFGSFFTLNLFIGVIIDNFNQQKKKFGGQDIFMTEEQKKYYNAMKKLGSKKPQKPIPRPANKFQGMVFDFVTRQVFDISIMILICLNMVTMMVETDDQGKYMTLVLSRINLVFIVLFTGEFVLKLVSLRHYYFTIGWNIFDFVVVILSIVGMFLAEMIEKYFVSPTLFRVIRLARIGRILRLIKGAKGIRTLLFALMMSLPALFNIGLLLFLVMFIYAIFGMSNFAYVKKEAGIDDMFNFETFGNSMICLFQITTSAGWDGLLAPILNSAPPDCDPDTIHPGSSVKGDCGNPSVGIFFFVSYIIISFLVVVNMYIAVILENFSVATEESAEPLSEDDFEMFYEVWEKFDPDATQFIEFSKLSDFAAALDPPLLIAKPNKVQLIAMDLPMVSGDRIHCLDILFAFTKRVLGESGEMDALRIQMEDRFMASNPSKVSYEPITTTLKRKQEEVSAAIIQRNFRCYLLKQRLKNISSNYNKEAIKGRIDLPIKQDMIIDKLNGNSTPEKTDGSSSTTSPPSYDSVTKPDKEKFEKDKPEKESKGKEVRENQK

[5] = biological target: Sodium channel protein type 4 subunit alpha (Homo sapiens, UniProt P35499); test: Inhibition of human Nav1.4 expressed in HEK293 cells assessed as reduction in peak inward current by manual whole cell patch clamp electrophysiology assay; type: cell-based
[6] = biological target: T1, Sodium channel protein type 9 subunit alpha (Homo sapiens, UniProt Q15858); test: Inhibition of human Nav1.7 expressed in HEK293 cells assessed as tonic block at pulse 1 by ionworks quattro electrophysiology assay; type: cell-based
T1 sequence (Q15858 whole entry): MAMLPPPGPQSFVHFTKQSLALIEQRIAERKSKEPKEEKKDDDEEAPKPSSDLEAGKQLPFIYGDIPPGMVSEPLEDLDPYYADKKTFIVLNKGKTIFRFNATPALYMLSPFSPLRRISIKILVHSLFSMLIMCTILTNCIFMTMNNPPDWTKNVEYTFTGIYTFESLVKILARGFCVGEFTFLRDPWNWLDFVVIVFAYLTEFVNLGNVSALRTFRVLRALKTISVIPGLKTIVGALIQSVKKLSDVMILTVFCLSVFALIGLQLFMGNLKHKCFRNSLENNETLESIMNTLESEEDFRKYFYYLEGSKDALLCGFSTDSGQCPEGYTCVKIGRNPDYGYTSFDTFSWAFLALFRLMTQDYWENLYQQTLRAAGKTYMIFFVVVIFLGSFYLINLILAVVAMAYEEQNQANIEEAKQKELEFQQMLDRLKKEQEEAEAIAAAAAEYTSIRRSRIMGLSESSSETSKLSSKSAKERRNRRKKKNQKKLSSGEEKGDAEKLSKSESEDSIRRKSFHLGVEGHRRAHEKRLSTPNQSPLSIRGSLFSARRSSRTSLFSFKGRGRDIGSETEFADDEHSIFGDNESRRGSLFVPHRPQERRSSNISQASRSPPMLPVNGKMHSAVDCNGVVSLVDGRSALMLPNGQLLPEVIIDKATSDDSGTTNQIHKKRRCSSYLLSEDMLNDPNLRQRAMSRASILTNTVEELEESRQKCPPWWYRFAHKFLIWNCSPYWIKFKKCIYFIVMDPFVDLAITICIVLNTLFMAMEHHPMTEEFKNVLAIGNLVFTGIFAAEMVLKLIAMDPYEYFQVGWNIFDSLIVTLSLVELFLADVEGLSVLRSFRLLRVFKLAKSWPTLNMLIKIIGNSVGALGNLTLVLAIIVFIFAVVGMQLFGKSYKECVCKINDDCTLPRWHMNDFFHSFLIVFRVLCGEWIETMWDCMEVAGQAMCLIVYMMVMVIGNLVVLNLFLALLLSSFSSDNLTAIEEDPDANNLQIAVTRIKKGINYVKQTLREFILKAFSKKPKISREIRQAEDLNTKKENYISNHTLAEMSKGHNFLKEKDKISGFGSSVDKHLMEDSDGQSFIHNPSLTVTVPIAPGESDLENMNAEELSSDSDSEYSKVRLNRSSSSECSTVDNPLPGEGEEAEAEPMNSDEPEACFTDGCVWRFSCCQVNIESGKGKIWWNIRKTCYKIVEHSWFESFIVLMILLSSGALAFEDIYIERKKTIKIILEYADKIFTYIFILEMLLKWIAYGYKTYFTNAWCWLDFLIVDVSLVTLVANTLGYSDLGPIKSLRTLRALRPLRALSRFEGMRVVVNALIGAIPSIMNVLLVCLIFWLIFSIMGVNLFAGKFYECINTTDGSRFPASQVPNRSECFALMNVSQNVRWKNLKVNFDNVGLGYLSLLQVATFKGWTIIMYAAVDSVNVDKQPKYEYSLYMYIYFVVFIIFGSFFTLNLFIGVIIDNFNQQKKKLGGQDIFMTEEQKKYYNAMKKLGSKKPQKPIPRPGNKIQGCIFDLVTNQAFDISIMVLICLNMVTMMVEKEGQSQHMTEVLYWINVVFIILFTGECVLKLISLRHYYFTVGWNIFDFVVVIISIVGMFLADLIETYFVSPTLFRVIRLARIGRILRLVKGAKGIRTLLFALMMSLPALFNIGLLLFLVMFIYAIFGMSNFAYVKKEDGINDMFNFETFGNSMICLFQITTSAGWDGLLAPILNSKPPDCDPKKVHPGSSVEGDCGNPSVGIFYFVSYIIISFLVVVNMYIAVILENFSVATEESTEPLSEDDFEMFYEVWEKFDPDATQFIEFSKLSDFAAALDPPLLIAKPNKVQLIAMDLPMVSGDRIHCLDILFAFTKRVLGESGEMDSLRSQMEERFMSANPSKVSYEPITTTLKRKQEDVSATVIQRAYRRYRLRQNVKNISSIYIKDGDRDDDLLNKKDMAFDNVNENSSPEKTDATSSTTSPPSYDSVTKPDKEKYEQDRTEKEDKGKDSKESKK

[7] = biological target: T1, Sodium channel protein type 9 subunit alpha; test: Inhibition of human Nav1.7 expressed in HEK293 cells assessed as use-dependent block at pulse 26 by ionworks quattro electrophysiology assay; type: cell-based
[8] = biological target: T1, Sodium channel protein type 9 subunit alpha; test: Inhibition of human Nav1.7 at resting/closed state expressed in HEK293 cells at -140 mV holding potential by manual whole cell patch clamp electrophysiology assay; type: cell-based
[9] = biological target: T1, Sodium channel protein type 9 subunit alpha; test: Inhibition of human Nav1.7 at 20% inactivated state expressed in HEK293 cells at -140 mV holding potential followed by channel inactivation by manual whole cell patch clamp electrophysiology assay; type: cell-based
Outline: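 Tested on channels about 20% inactivated.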

Mus musculus [10] = test: In vivo inhibition of Nav1.7 in C57BL/6 mouse assessed as unbound plasma concentration required to reduce histamine-induced scratching bouts at 100 mg/kg, po administered 4 hrs prior to histamine challenge measured for 15 mins; type: functional, organism-based; outline: as §1
[11] = Free plasma concentration in naive C57BL/6 mouse assessed as effect on basic locomotor movement at 100 mg/kg, po measured after 4 hrs for 60 mins by open field test; type: ADME, organism-based; details: in vivo
Outline: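 Naive mice were dosed orally with vehicle or test article at 30, 100 or 300 mg/kg (n = 10 per group). Total basic movement in an open-field arena was recorded after dosing, and unbound plasma concentration was reported per dose.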

[12] = biological target: Voltage-gated inwardly rectifying potassium channel KCNH2 (Homo sapiens, UniProt Q12809)
Cytochrome P450 3A4 [13] = biological target: T2, Cytochrome P450 3A4 (Homo sapiens, UniProt P08684)
T2 sequence (P08684 whole entry): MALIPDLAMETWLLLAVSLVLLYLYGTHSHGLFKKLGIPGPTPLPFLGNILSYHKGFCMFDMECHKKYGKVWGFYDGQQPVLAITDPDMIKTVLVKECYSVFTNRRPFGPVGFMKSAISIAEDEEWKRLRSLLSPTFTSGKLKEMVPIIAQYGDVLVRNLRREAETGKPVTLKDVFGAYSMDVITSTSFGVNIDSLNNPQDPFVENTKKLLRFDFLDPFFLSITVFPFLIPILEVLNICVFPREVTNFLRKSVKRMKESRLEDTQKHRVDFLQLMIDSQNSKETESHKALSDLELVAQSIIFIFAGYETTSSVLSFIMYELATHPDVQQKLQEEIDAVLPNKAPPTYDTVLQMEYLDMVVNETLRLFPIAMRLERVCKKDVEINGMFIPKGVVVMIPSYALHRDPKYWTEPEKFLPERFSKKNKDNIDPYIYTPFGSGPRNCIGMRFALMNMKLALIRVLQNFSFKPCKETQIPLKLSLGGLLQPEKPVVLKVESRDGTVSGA

Cytochrome P450 3A4 [14] = biological target: T2, Cytochrome P450 3A4; remark: listed apart in the source
Cytochrome P450 2C9 = Cytochrome P450 2C9 (Homo sapiens, UniProt P11712)
Chain of Cytochrome P450 2C9 (P11712 whole entry): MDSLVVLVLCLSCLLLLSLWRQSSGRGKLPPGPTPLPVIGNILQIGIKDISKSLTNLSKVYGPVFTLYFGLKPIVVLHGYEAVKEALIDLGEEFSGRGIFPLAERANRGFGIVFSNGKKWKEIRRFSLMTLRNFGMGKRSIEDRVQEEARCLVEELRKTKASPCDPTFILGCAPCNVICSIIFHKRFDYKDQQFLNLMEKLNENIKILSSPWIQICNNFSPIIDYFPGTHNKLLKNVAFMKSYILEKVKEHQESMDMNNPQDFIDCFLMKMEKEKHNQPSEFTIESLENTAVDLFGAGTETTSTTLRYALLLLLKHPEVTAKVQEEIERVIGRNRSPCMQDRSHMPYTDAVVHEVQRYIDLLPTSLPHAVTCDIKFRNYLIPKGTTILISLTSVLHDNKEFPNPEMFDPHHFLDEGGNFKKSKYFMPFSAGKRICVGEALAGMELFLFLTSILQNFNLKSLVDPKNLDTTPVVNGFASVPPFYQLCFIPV

in vitro = details: rat, liver microsomes
physchem = details: fasted state simulated intestinal fluid, pH 6.8
[15] = Toxicity in C57BL/6 mouse assessed as reduction in locomotor activity at 30 mg/kg, po for 4 hrs by open field test; details: in vivo
[16] = Toxicity in C57BL/6 mouse assessed as reduction in locomotor activity at 100 mg/kg, po for 4 hrs by open field test; details: in vivo

IC50 [1]: 115 nM | AUC(0-inf) [2]: 5.4 µM·h | IC50 [4]: 12500 nM | IC50 [5]: 1100 nM | IC50 [6]: 44 nM | IC50 [7]: 42 nM | IC50 [8]: > 30000 nM | IC50 [9]: 51 nM | Cp(f) [11]: 2390 nM | IC50 (Cytochrome P450 3A4 [13]): > 50000 nM | IC50 (Cytochrome P450 3A4 [14]): > 50000 nM | IC50 (Cytochrome P450 2C9): 49600 nM | microsomal CLint at 1 µM (in vitro): < 14 µL/min/mg | solubility thermodynamic at 24 h (physchem): 500 µM (≈ 243 µg/mL)
SMILES: COc1cc(C(=O)NS(C)(=O)=O)c(F)cc1-c1cnc(Oc2cc(F)ccc2F)c(Cl)c1
inhibition in vivo at 300 mg/kg (Mus musculus [3]): 75% | Activity (Mus musculus [10]): inactive | Ki [12]: > 30000 nM | Activity [15]: Non-Toxic | Activity [16]: Non-Toxic
